# Laboratory results reported in article PMC12690603 (Chemical Science, 2025).
# Non-standard residues stand in square brackets, D forms with d. No end group written: not given here. βAla = NCCC(=O)O
# Tests used:
# Type in all cases: biochemical
# [1] = molecular target: T1, human SETD7 (Homo sapiens, UniProt Q8WTS6); experiment: SETD7-catalysed methylation of H3 peptides, conversion by MALDI-TOF MS; details: SAM 30 µM; for methylation by SETD7 (conversion to methylated product): 13-mer peptide 10 µM, MALDI-TOF MS; for methylation by SETD7 in time-course: within 30 min
# T1 sequence (Q8WTS6 1-366): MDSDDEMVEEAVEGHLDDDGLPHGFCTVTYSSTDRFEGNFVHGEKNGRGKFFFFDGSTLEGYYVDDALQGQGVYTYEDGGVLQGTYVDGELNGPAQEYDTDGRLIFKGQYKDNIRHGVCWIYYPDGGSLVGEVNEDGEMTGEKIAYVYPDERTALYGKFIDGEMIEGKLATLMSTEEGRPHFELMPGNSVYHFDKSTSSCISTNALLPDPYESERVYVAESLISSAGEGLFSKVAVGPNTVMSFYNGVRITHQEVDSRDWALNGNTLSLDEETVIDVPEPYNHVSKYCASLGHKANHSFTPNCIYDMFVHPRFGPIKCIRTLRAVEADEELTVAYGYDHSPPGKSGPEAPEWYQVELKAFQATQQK
# How it was run: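 Recombinant human SETD7 (100 nM, 500 nM or 1 µM) was incubated with stapled or linear H3 peptide (10 µM) and SAM (30 µM) in 50 mM HEPES, 0.1 mM EDTA, 1 mM DTT, pH 8, at 37 °C with shaking at 750 rpm. Reactions were quenched with 10% (v/v) TFA at set times. Methylation (+14 Da) was measured by MALDI-TOF MS. % conversion came from peak areas. n = 2, standard deviations.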
# [2] = molecular target: T1, human SETD7; experiment: Steady-state kinetics of SETD7-catalysed methylation; details: for K m / k cat: peptide 1–150 µM, SETD7 50–300 nM, 10 or 20 min, MALDI-TOF MS, mean ± SD, SD; for K m / k cat / k cat/Km: SAM 30 µM, 37 °C, n = 3; for fold increase of kcat/Km compared to linear H3K4 (1): steady-state kinetics, relative to peptide 1; for k cat/Km: steady-state
# How it was run: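 Recombinant human SETD7 (50–300 nM) added to start reactions containing H3 peptide (1–150 µM series) and SAM (30 µM). Incubated at 37 °C for 10 or 20 min with shaking, then quenched. MALDI-TOF MS was the read-out, with % methylation from integrated […] peak areas. Three independent experiments, SD. kcat/Km values were compared with the linear H3K4 reference peptide.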
# [3] = system: human SETD1A; experiment: SETD1A-catalysed methylation of 21-mer H3 peptides; details: 21-mer peptide 2 µM, SETD1A 1 µM, SAM 100 µM, pH 8.6, 37 °C, 3 h, n = 2
# [4] = SETD7 100 nM, peptide 10 µM, 37 °C, n = 2
# [5] = SETD7 500 nM, 50 mM HEPES, 0.1 mM EDTA, 1 mM DTT, pH 8.0, 37 °C, 1 h, n = 2
"methylation by SETD7 (conversion to methylated product) ([1]; SETD7 1 µM, 37 °C, 3 h)",K m [2],k cat [2],fold increase of kcat/Km compared to linear H3K4 (1) [2],k cat/Km [2],"methylation by SETD7 (conversion to methylated product) ([1]; SETD7 100 nM, 37 °C, 1 h)",Substance,other results
~11%,,,,,,GRTKQTERKSTGG (also: sidechain bridge or staple (positions not given here)) [Peptide 15],
~95%,36.2 ± 7.54 µM,0.0598 ± 0.0065 s⁻¹,7 fold,1650 M⁻¹ s⁻¹,,AzaRTKQPraARKSTGG (sidechain bridge or staple) [Peptide 3],
,10.4 ± 1.88 µM,0.23 ± 0.014 s⁻¹,97 fold,22200 M⁻¹ s⁻¹,~89%,D-ARTKQEARKSTGG (sidechain bridge or staple) [Peptide 6],"methylation by SETD7 in time-course [1, 4]: ~90%"
< 5%,,,,,,GRTKETARKSTGG (also: sidechain bridge or staple (positions not given here)) [Peptide 14],
~40%,,,,,,GRTKQEARKSTGG [Peptide 16],
,12.5 ± 2.77 µM,0.031 ± 0.00233 s⁻¹,10 fold,2500 M⁻¹ s⁻¹,~10%,ARTKQDARKSTGG (also: sidechain bridge or staple (positions not given here)) [Peptide 5],"methylation by SETD7 (conversion to methylated product) [1, 5]: fully converted to methylated product"
,17.7 ± 3.15 µM,0.0495 ± 0.00317 s⁻¹,12 fold,2830 M⁻¹ s⁻¹,~48%,[βAla]RTKQEARKSTGG (also: sidechain bridge or staple (positions not given here)) [Peptide 11],
~91%,,,,,,GGRTKQEARKSTGG (also: sidechain bridge or staple (positions not given here)) [Peptide 13],
~75%,,,,,,RTKQEARKSTGG (also: sidechain bridge or staple (positions not given here)) [Peptide 12],
,34.1 ± 7.76 µM,0.0423 ± 0.00433 s⁻¹,5 fold,1230 M⁻¹ s⁻¹,~64%,VRTKQEARKSTGG (also: sidechain bridge or staple (positions not given here)) [Peptide 8],
,,,,,,ARTKQEARKSTGG (also: sidechain bridge or staple (positions not given here)) [Peptide 4],"methylation by SETD7 (conversion to methylated product) [1, 5]: ~63%"
,61.6 ± 12.6 µM,0.014 ± 0.0013 s⁻¹,,233 M⁻¹ s⁻¹,,"ARTKQTARKSTGG [Peptide 1, reference compound]","methylation/turnover in time-course at low enzyme concentration (in words) ([1]; SETD7 100 nM, peptide 10 µM, 37 °C, time-course): lack of H3K4 (1) methylation; methylation by SETD7 (conversion to methylated product) [1, 5]: ~56%"
~86%,,,,,,CRTKQCARKSTGG (also: sidechain bridge or staple (positions not given here)) [Peptide 2],
,1.84 ± 0.27 µM,0.046 ± 0.00283 s⁻¹,110 fold,25000 M⁻¹ s⁻¹,~96%,GRTKQEARKSTGG (also: sidechain bridge or staple (positions not given here)) [Peptide 7],"methylation by SETD7 in time-course [1, 4]: ~90%"
,34.6 ± 9.78 µM,0.0493 ± 0.00517 s⁻¹,6 fold,1430 M⁻¹ s⁻¹,~62%,FRTKQEARKSTGG (also: sidechain bridge or staple (positions not given here)) [Peptide 9],
,,,,,,"21-mer H3K4: longer linear H3K4 substrate peptide, residues 1–21 [reference compound]","methylation by SETD7 ([1]; 21-mer peptide (residues 1–21) 10 µM, SETD7 500 nM, 37 °C, 3 h, n = 2): ~88%; dimethylated product by SETD1A [3]: ~9%"
